Bioassay records from PubChem BioAssay.
Beta2AR agonist: agonists of human beta-2 adrenergic receptor inducing internalization; Am2.2-beta2AR cells, FAP receptor internalization, flow cytometry; response, % (no concentration beside the values); hit rate 0.43% among 340,000;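 active means response above a set limit, near 3 SD of response in nonfluorescent compounds, cut at about 42% in these data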
PfG6PD inh: PfG6PD (Plasmodium falciparum) enzyme inhibition. PfGluPho enzyme, NADPH resazurin-diaphorase fluorescence. inhibition, % at 20 µM. hit rate 0.78% among 350,000;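 active means inhibition reaching at least a set limit at 20 µM in the primary screen, cut at about 59% in these data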;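 further: 0% = DMSO wells with substrate and 100% = DMSO wells lacking glucose-6-phosphate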
MC4R antagonist: antagonists of human melanocortin 4 receptor (MC4R); P32245; MC4R-expressing cells, MTII-stimulated cAMP, LANCE TR-FRET; inhibition, % at 6.5 µM; hit rate 0.48% among 360,000; AID 540295;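 active means inhibition above its plate's cutoff, the mean of tested wells on that plate plus 3 SD, cut at about 29% in these data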;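 further: 0% = Melanotan II alone and 100% = Melanotan II plus saturating MCL0020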
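Material: U2OS-MC4R stable cell line | Reagent: Melanotan II challenge after compound preincubation | Doses: One concentration, 6.5 µM nominal | Incubation: 30-min compound preincubation, 1-h Melanotan II challenge, 1-h detection, room temperature | Signal: TR-FRET cAMP assay | Replicates: One well per compound, no replicates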
ABHD5-PLIN5 inh: blocks binding of human ABHD5 to perilipin-5; Split G. princeps luciferase complementation, luminescence, 4 h; inhibition, % at 4 µM; hit rate 0.78% among 360,000;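 active means inhibition above the mean inhibition across every tested compound plus 3 SD, cut at about 22% in these data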;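 further: 0% = DMSO only wells and the 100% control is not disclosed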
MC4R barr agon: activates human MC4R beta-arrestin recruitment. P32245. U2OS MC4R beta-arrestin complementation, luminescence; percent of melanotan II response, DMSO zero. activation, % at 8.9 µM. hit rate 0.98% among 360,000. AID 540308;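 active means activation above a per-plate cutoff, the mean activation of sample wells on that plate plus 3 SD, cut at about 8% in these data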
The depositor's hits bear a star; · = no result given. Sampled rows, rich in hits. Any-hit rate of the full collection: about 3%.

SMILES	Beta2AR agonist	PfG6PD inh	MC4R antagonist	ABHD5-PLIN5 inh	MC4R barr agon
C[C@@H]1O[C@@H](O[C@H]2C[C@@H](O)[C@]3(CO)[C@H]4[C@H](O)C[C@]5(C)[C@@H](C6=CC(=O)OC6)CC[C@]5(O)[C@@H]4CC[C@]3(O)C2)[C@H](O)[C@H](O)[C@H]1O	6	0	-4	-1	35*
Nc1ccc(CCN2CCN(c3cccc(C(F)(F)F)c3)CC2)cc1	5	21	8	5	2
CC1=CC(=O)C2=C(C)C[C@H](O)[C@@H]3[C@H](OC(=O)[C@H]3C)[C@@H]12	3	-19	16	-4	0
CCc1ccc(N2C(=O)NC(=O)/C(=C\C=C\c3ccco3)C2=O)cc1	71*	34	24	22*	0
Nc1ccccc1C(=O)OCC(=O)N1CCc2ccccc21	-2	4	-1	-7	-2
CC(=O)C1C(N2CC2)CC2C3CCC4=CC(=O)CCC4(C)C3CCC21C (stereo not given)	3	15	0	-5	-3
CC1OC(OC2C=C3CCC4C(CCC5(C)C(c6ccc(=O)oc6)CCC45O)C3(C)CC2)C(O)C(OC2OC(CO)C(O)C(O)C2O)C1O (stereo not given)	-7	-4	13	-5	37*
CCCCC1(CCC)C(=O)NC(=S)NC1=O	4	-14	11	8	-2
CCOC(=O)Cc1csc(NC(=O)c2c(O)c3ccccc3n(CCC(C)C)c2=O)n1	9	-14	4	2	1
CC1OC(OC2C(O)CC(OC3C(O)CC(OC4CCC5(C)C(CCC6C5CCC5(C)C(C7=CC(=O)OC7)C(O)CC65O)C4)OC3C)OC2C)CC(O)C1O (stereo not given)	-5	1	1	-2	27*
Fc1ccc(CCNCc2ccc(Cl)c(Cl)c2)cc1	-4	6	1	-9	8.7*
COc1cc2c(cc1OC)CC[N+](C)=C2	57*	10	-3	0	2
Cc1ccccc1CCNCc1ccc(Br)cc1	14	-8	21	3	2
C=C(C)[C@@]12OC3(c4ccccc4)O[C@@H]1C1[C@@H]4O[C@]4(CO)[C@@H](O)[C@]4(O)C(=O)C(C)=C[C@H]4[C@@]1(O3)[C@H](C)[C@H]2OC(=O)/C=C/C=C/c1ccccc1 (stereo not given in full)	112*	32	18	-10	1
CCc1ccccc1N1C(=O)NC(=O)/C(=C\c2cc(C)n(C)c2C)C1=O	61*	-14	5	-2	-1
O=C(O)Cn1cc(/C=C2\C(=O)NC(=O)N(c3ccc(Br)cc3)C2=O)c2ccccc21	5	26	11	22	-1
O=C1NC(=O)N(c2ccc(F)cc2)C(=O)/C1=C/c1ccsc1	4	20	3	23*	-1
CCCCC(CC)CNCC(O)c1ccccc1 (stereo not given)	-11	1	-1	5	0
COc1ccccc1OCC#CCN1CCCC(C)C1 (stereo not given)	-20	4	8	-2	-3
CN1C(=O)NC(=O)/C(=C/c2ccc([N+](=O)[O-])s2)C1=O	-53	81*	6	-12	-2
Cc1cc(OCC(=O)NCc2ccc(S(N)(=O)=O)cc2)c2c3c(c(=O)oc2c1)CCC3	4	-9	-1	3	1
CC[N+](C)(CC)CCCCOc1ccc2c(c1)C(=O)c1cc(OCCCC[N+](C)(CC)CC)ccc1-2	-5	14	-31	-4	0
Cc1cc2c(C(C)C)c(O)c(O)c(C=O)c2c(O)c1-c1c(C)cc2c(C(C)C)c(O)c(O)c(C=O)c2c1O	·	·	14	7	9.5*
Cc1cc(C)cc(N2C(=O)NC(=O)/C(=C\C=C\c3ccco3)C2=O)c1	59*	17	1	23*	0
CN1CN(c2ccccc2)C2(CCN(CCCSc3ccccc3NC(=O)/C=C/c3ccccc3)CC2)C1=O	2	17	-3	9	2
SMILES	Beta2AR agonist	PfG6PD inh	MC4R antagonist	ABHD5-PLIN5 inh	MC4R barr agon
CC(=NCc1ccco1)c1c(O)n(-c2ccccc2)c(=O)[nH]c1=O	-10	-4	4	0	0
N#CC1c2ccccc2-n2nncc2CN1Cc1cc(Cl)cc(Cl)c1 (stereo not given)	94*	29	20	96*	-1
CC(C)c1ccc(N2C(=O)NC(=O)/C(=C/C=C/c3ccco3)C2=O)cc1	15	11	9	22*	0
CN1C(=O)/C(=C\c2ccc(Br)s2)C(=O)NC1=S	26	60*	28	5	1
CN1CCc2cccc(Cl)c2CC1	-1	-15	3	0	-1
C[C@]12CC[C@H]3[C@@H](CC[C@]4(O)C[C@@H](O)CC[C@]34C=O)[C@@]1(O)CC[C@@H]2C1=CC(=O)OC1	1	-15	3	3	27*
CN1CCN(c2nc3ccccn3c(=O)c2C=C2C(=O)N(C)C(=O)N(C)C2=O)CC1	9	-9	10	23*	0
